Results on 5 compounds are retold here after ChEMBL document CHEMBL1124794, “Synthesis, chemistry, and antineoplastic activity of alpha-halopyridinium salts: potential pyridone prodrugs of acylated vinylogous carbinolamine tumor inhibitors” (J Med Chem, 1990).

Data set [1] is described as follows: Hydrolysis were done at 25 degree C in 0.05 M phosphate buffer (pH 7.4). The class given is ADME. The method, boiled down:
(§1)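 Model pyridinium salts were hydrolysed to pyridones at 25 °C in 0.05 M phosphate buffer, pH 7.4. Decay of the pyridinium UV absorption maximum was monitored over time, giving pseudo-first-order k_obs and half-life.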

A short description of data set [2]: Half life of the compound. The class given is ADME.
Data set [3] can be described thus: Hydrolysis at 25 degree C in 0.05 M phosphate buffer (pH 7.4); the rate was too fast to measure these conditions. The class given is ADME. The method in brief:
as §1

The test system of data set [4] is P388. Put plainly: In vivo activity against P388 Lymphocytic Leukemia in CD2F1 mice at the dose of 100 mg/kg, activity expressed as body weight difference. The class given is functional, Mus musculus. The method, boiled down: (§2)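 CD2F1 mice were inoculated with ascitic fluid holding ca. 10^6 P388 cells. Drug was given daily from 24 h after inoculation, from solutions or suspensions made fresh each day, some as a saline suspension. TDS is survivors/initial animals on day 5. BWD is body weight on day 5 minus day 1. %T/C compares median survival of treated and control mice.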

Data set [5] deals with P388. Put plainly: In vivo activity against P388 Lymphocytic Leukemia in CD2F1 mice at the dose of 12.5 mg/kg, activity expressed as body weight difference. The class given is functional, Mus musculus. The method, boiled down: as §2
For data set [6], the system named is P388. Put plainly: In vivo activity against P388 Lymphocytic Leukemia in CD2F1 mice at the dose of 25 mg/kg, activity expressed as body weight difference. The class given is functional, Mus musculus. The method in brief: as §2
The test system of data set [7] is P388. The data set can be described thus: In vivo activity against P388 Lymphocytic Leukemia in CD2F1 mice at the dose of 50 mg/kg, activity expressed as body weight difference. The class given is functional, Mus musculus. The method, boiled down:
as §2

Data set [8] concerns P388. Put plainly: In vivo activity against P388 Lymphocytic Leukemia in CD2F1 mice at the dose of 50 mg/kg, activity expressed as % T/C. The class given is functional, Mus musculus. The method in brief:
as §2

Data set [9] deals with P388. The data set can be described thus: In vivo activity against P388 Lymphocytic Leukemia in CD2F1 mice at the dose of 12.5 mg/kg, activity expressed as TDS; 6/6. The class given is functional, Mus musculus. The method in brief: as §2
Data set [10] relates to P388. Put plainly: In vivo activity against P388 Lymphocytic Leukemia in CD2F1 mice at the dose of 200 mg/kg, activity expressed as TDS; 0/6. The class given is functional, Mus musculus. The method in brief:
as §2

The subject of data set [11] is P388. The data set can be described thus: In vivo activity against P388 Lymphocytic Leukemia in CD2F1 mice at the dose of 25 mg/kg, activity expressed as TDS; 6/6. The class given is functional, Mus musculus. The method, boiled down: as §2
The subject of data set [12] is P388. The data set can be described thus: In vivo activity against P388 Lymphocytic Leukemia in CD2F1 mice at the dose of 50 mg/kg, activity expressed as TDS; 6/6. The class given is functional, Mus musculus. The method in brief: as §2
Data set [13] relates to P388. The data set can be described thus: In vivo activity against P388 Lymphocytic Leukemia in CD2F1 mice at the dose of 100 mg/kg, activity expressed as KE. The class given is functional, Mus musculus.
Data set [14] relates to P388. Put plainly: In vivo activity against P388 Lymphocytic Leukemia in CD2F1 mice at the dose of 12.5 mg/kg, activity expressed as KE. The class given is functional, Mus musculus.
In data set [15] the test system is P388. The data set can be described thus: In vivo activity against P388 Lymphocytic Leukemia in CD2F1 mice at the dose of 25 mg/kg, activity expressed as KE. The class given is functional, Mus musculus.
Data set [16] has as its system P388. The data set can be described thus: In vivo activity against P388 Lymphocytic Leukemia in CD2F1 mice at the dose of 50 mg/kg, activity expressed as KE. The class given is functional, Mus musculus.
In data set [17] the test system is P388. The data set can be described thus: In vivo activity against P388 Lymphocytic Leukemia in CD2F1 mice at the dose of 12.5 mg/kg, activity expressed as % T/C. The class given is functional, Mus musculus. The method in brief:
as §2

Data set [18] has as its system P388. Put plainly: In vivo activity against P388 Lymphocytic Leukemia in CD2F1 mice at the dose of 25 mg/kg, activity expressed as % T/C. The class given is functional, Mus musculus. The method, boiled down:
as §2

Data set [19] relates to P388. The data set can be described thus: In vivo activity against P388 Lymphocytic Leukemia in CD2F1 mice at the dose of 100 mg/kg, activity expressed as TDS. The class given is functional, Mus musculus. The method in brief:
as §2

Data set [20] deals with P388. Put plainly: In vivo activity against P388 Lymphocytic Leukemia in CD2F1 mice at the dose of 100 mg/kg, activity expressed as % T/C. The class given is functional, Mus musculus. The method in brief:
as §2

As a reminder, the half-life is the time in which the quantity being followed falls by half. A higher half-life goes with slow loss. The T/C is the result in the treated group divided by that in the control group, in per cent.

Regarding `Cc1cc(Cl)c(Cl)[n+](C)c1.O=S(=O)([O-])C(F)(F)F`, the K obs in data set [1] was 0.000917 min⁻¹. This compound had a half-life in [2] of 12.6 h.
Regarding `CCOC(=O)c1cc[n+](C)c(Cl)c1.O=S(=O)([O-])C(F)(F)F`, the K obs in data set [1] was 0.055 min⁻¹. The compound also showed a half-life in data set [2] of 6 h.
The matching figures for `Cc1cc(Br)c(Cl)[n+](C)c1.O=S(=O)([O-])C(F)(F)F`: 0.041 min⁻¹ and 17 h.
As for `CCOC(=O)c1cc[n+](C)c(F)c1.O=S(=O)([O-])C(F)(F)F`, the K obs entry in data set [3] is “Rate too fast”.
With `CC(C)NC(=O)OCc1c(COC(=O)NC(C)C)c(-c2cc[n+](C)c(Cl)c2)n2c1CCC2.[I-]`, the BWD in data set [4] was -0.8 g; in [5], -0.1 g; in data set [6] it was 0.4 g; in data set [7], -0.5 g. Further, the T/C in [8] is 112%; in [17] it was 103%; in [18] it was 103%; in data set [20], 121%. Further, the TDS in data set [9] is 6; in data set [10], 0; in [11], 6; in data set [12], 6; in data set [19], 6. Moreover, the KE in [13] was -1.07; in data set [14] it was -1.56; in data set [15] it was -1.56; in data set [16] it was -1.44.
